Assay results: ChEMBL document CHEMBL4602735, “Discovery of (1H-Pyrazolo[3,4-c]pyridin-5-yl)sulfonamide Analogues as Hepatitis B Virus Capsid Assembly Modulators by Conformation Constraint” (J Med Chem, 2020)

What was measured:
[1] = Half life in mouse plasma by HPLC analysis; format: ADME, cell-free
Procedure, shortened: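 Prodrug incubated in plasma at 37 °C, with percent remaining determined by HPLC to derive half-life.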

[2] = Stability in pH 7.4 buffer assessed as compound remaining level at 37 degC by HPLC analysis; format: physicochemical
Procedure, shortened: (§1)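 Prodrug incubated in buffer (0.1 M HCl, pH 5.8, 6.8 or 7.4) at 37 °C; percent of compound remaining determined by HPLC; remaining percentage reported after 3 h, stability meaning no hydrolysis after 2 h.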

[3] = Stability in pH 6.8 buffer assessed as compound remaining level at 37 degC by HPLC analysis; format: physicochemical; procedure, shortened: as §1
[4] = Stability in pH 5.8 buffer assessed as compound remaining level at 37 degC by HPLC analysis; format: physicochemical; procedure, shortened: as §1
[5] = Solubility in water at 1 mg at 25 degC by HPLC analysis; format: physicochemical
Procedure, shortened: (§2)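 Solubility determined in water or 0.067 M phosphate buffer at pH 5.8, 6.8 and 7.4. Values are reported in mg/mL; ND means below the detection limit.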

[6] = Solubility in pH 6.8 phosphate buffer at 1 mg at 25 degC by HPLC analysis; format: physicochemical; procedure, shortened: as §2
[7] = Solubility in pH 5.8 phosphate buffer at 1 mg at 25 degC by HPLC analysis; format: physicochemical; procedure, shortened: as §2
[8] = Solubility in pH 7.4 phosphate buffer at 1 mg at 25 degC by HPLC analysis; format: physicochemical; procedure, shortened: as §2
[9] = system: Hepatitis B virus; assay: Antiviral activity against HBV infected in human HepAD38 cells assessed as reduction in viral DNA levels incubated for 6 days by PCR analysis; format: functional, organism-based; settings: HePAD38, 144 h
[10] = system: Hepatitis B virus; assay: Antiviral activity against HBV infected in human HepG2.A64 cells containing reverse transcriptase L180M/T184L/M204V mutant assessed as reduction in viral replication incubated for 6 days by PCR analysis; format: functional, organism-based; settings: HepG2.A64, 144 h
Procedure, shortened: (§3)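 Wild-type HBV replication measured in HepAD38 and HepG2.2.15 cells, lamivudine/entecavir-resistant HBV in HepG2.A64 cells (rtL180M+rtT184L+rtM204V) and multidrug-resistant HBV in HepG2.1403F cells (rtL180M+rtM204V+rtS202G+rtN236T). Read-out is reduction of HBV DNA. EC50 is reported as mean ± SD.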

[11] = system: Hepatitis B virus; assay: Antiviral activity against multidrug-resistant HBV infected in human HepG2.1403F cells assessed as reduction in viral replication incubated for 6 days by PCR analysis; format: functional, organism-based; settings: 144 h; procedure, shortened: as §3
[12] = Cytotoxicity in human HepG2 cells assessed as induction of cell killing; format: cell-based
[13] = Cytotoxicity in human HepAD38 cells assessed as induction of cell killing; format: cell-based
[14] = Selectivity index, ratio of CC50 for cytotoxicity in human HepAD38 cells assessed as induction of cell killing to EC50 for antiviral activity against HBV infected in human HepAD38 cells assessed as reduction in viral DNA levels incubated for 6 days by PCR analysis; format: toxicity, cell-based; settings: read-out: Ratio CC50/EC50
[15] = Intrinsic clearance in human liver microsomes; format: ADME, Microsome; settings: read-out: CLH
[16] = Intrinsic clearance in mouse liver microsomes; format: ADME, Microsome; settings: read-out: CLH
[17] = phosphate buffer, read-out: solubility

EC50 [9] [µM]	SMILES	CC50 [13] [µM]	selectivity ratio at 144 h [14]	other results
	Cc1cc(Nc2nn(C3CC3)c3cnc(S(=O)(=O)N4CCC(OC(=O)CN)CC4)cc23)ccc1F.O=C(O)C(F)(F)F			half-life [1]: 1.29 h; Stability [2]: 74.2%; Stability [3]: 67.6%; Stability [4]: 88.3%
	CC(=O)O.Cc1cc(Nc2nn(C3CC3)c3cnc(S(=O)(=O)N4CCC(OC(=O)CN(C)C)CC4)cc23)ccc1F			solubility [5]: 1110 µg/mL; solubility ([6]; BLD = below limit of detection): Bld
	CS(=O)(=O)O.CS(=O)(=O)O.Cc1cc(Nc2nn(C3CC3)c3cnc(S(=O)(=O)N4CCC(OC(=O)CN(C)C)CC4)cc23)ccc1F			solubility [5]: 7900 µg/mL; solubility [7]: 7080 µg/mL; solubility [6, 17]: 7690 µg/mL; solubility [8]: 230 µg/mL
0.25	O=S(=O)(c1cc2c(Nc3ccc(F)c(F)c3)nn(C3CC3)c2cn1)N1CCC(O)CC1	> 100	> 400	
0.13	O=S(=O)(c1cc2c(Nc3cc(F)c(F)c(F)c3)nn(C3CC3)c2cc1F)N1CCC(O)CC1	> 100	> 769	
6	O=S(=O)(c1ccc2c(c1)c(Nc1ccc(F)c(C(F)(F)F)c1)nn2C1CC1)N1CCC(O)CC1	7.52	1.3	
0.22	O=S(=O)(c1cc2c(Nc3ccc(F)c(F)c3)nn(C3CC3)c2cn1)N1CCOCC1	> 100	> 454	
0.25	O=S(=O)(c1ccc2c(c1)c(Nc1ccc(F)cc1)nn2C1CC1)N1CCC2(CC1)OCCO2	> 100	> 400	
0.29	O=S(=O)(c1ccc2c(c1)c(Nc1ccc(F)c(C(F)(F)F)c1)nn2C1CC1)N1CCOCC1	8.42	29	
4	O=S(=O)(c1ccc2c(c1)c(Nc1ccc(F)cc1Cl)nn2C1CC1)N1CCC(O)CC1	> 100	> 25	
0.68	O=S(=O)(c1ccc2c(c1)c(Nc1ccc(F)c(C3CC3)c1)nn2C1CC1)N1CCC(O)CC1	5.86	8.6	
0.042	Cc1cc(Nc2nn(C3CC3)c3cnc(S(=O)(=O)N4CCOCC4)cc23)ccc1F	> 100		microsomal CLint [15]: 38 µL/min/mg; microsomal CLint [16]: 53.5 µL/min/mg
0.33	O=C1CCN(S(=O)(=O)c2ccc3c(c2)c(Nc2ccc(F)cc2)nn3C2CC2)CC1	14.2	43	
1.26	CCn1nc(Nc2ccc(F)cc2)c2cc(S(=O)(=O)N3CCC(O)CC3)ccc21	> 100	> 79	
	Cc1cc(Nc2nn(C3CC3)c3cnc(S(=O)(=O)N4CCC(OC(=O)CN(C)C)CC4)cc23)ccc1F.Cl			solubility [5]: 6900 µg/mL; solubility [7]: 6750 µg/mL; solubility [6, 17]: 40 µg/mL; solubility [8]: 16 µg/mL
0.24	O=S(=O)(c1cc2c(Nc3cc(F)c(F)c(F)c3)nn(C3CC3)c2cn1)N1CCC(O)CC1	> 100	> 417	
> 20	Cc1cc(Nc2nn(C3CC3)c3ccc(S(=O)(=O)N4CCC(O)CC4)cc23)ccn1	46.6	< 23	
8	O=S(=O)(c1ccc2c(c1)c(Nc1ccc(F)cc1)nn2C1CCC1)N1CCC(O)CC1	10.8	1.3	

SMILES	EC50 [9] [µM]	CC50 [13] [µM]	selectivity ratio at 144 h [14]	other results
C=C1[C@H](CO)[C@@H](O)C[C@@H]1n1cnc2c(=O)[nH]c(N)nc21	0.011			EC50 [10]: > 10 µM; EC50 [11]: > 10 µM; CC50 [12]: 42.1 µM
